# Results published in PubChem BioAssay AID504383 (The Scripps Research Institute Molecular Screening Center, 2011).
# The campaign covered roughly 2,500 compounds. About 1,200 (48%) were called active.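 How the source made its calls: active means mean activation above the low control average plus 3 SD, as set in the primary screen (cut at about 12% in these data); inactive means the rest.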 So high a share suggests a set chosen from earlier hits. The list shows a part of the results.
# Target: Troponin I, cardiac muscle (Homo sapiens) + Troponin T, cardiac muscle (Homo sapiens) + Troponin C, slow skeletal and cardiac muscles (Homo sapiens) (UniProt P19429+P45379+P63316)
# Assay: calcium sensitizers of cardiac thin filaments – biochemical, IANBD-TnC fluorescence, triplicate, confirmation (AID 504383);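 further: 0% = DMSO at 0.472 mM calcium and 100% = DMSO at 2.9 mM calcium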
# Conditions: IANBD-labeled cardiac RTF, Ca2+ sensitivity fluorescence; at 7.2 µM; active compounds read high; scaled from EC20 to saturating calcium; tested at EC20 calcium, 0.472 mM
# Method in brief: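 Assay system: labelled regulated thin filaments / Timing: 15 min at 25 °C / Detection: fluorescence intensity of labelled filaments / Measure: fluorescence gain scaled between EC20 and EC100 calcium controls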
row,Structure (SMILES),activation
1,Clc1ccccc1N=Nc1ccccn1,9.89% (inactive)
2,C/C(=N/NC(=O)c1ccncc1)c1cc2ccc(O)cc2oc1=O,4.52% (inactive)
3,CCN1CCc2c(sc(NC(=O)Nc3ccc(Cl)c(Cl)c3)c2C(N)=O)C1,-0.7% (inactive)
4,COc1ccc(OC)c(C2=C/C(=C/c3ccccn3)C(=O)O2)c1,6.12% (inactive)
5,CCC12CN3CCN(CC(C3)/C1=N\NC(=O)Nc1ccccc1)C2,4.76% (inactive)
6,NC(=O)NC(=O)COC(=O)c1cccc(NS(=O)(=O)/C=C/c2ccccc2)c1,38.6% (active)
7,CC(C(=O)c1ccc(Br)cc1)[n+]1cccc2ccccc21 (configuration not stated),64.2% (active)
8,CCc1ccc(/C=C2\Oc3c(ccc(O)c3CN3CCN(C)CC3)C2=O)cc1,8.07% (inactive)
9,COc1ccc2c(c1)cc(C(=O)N[C@@H](CCSC)C(=O)N1CCC[C@H]1C(=O)O)n2C,20.4% (active)
10,CCOc1ccccc1C=NNC(=O)CCCCC(=O)NN=Cc1ccccc1OCC,6.22% (inactive)
11,COc1ccc(NC(C)=O)cc1NC(=O)C1CCCN1C(=O)c1cccs1 (configuration not stated),6.06% (inactive)
12,CCn1c(O)c(/C=N/N=C/c2ccccc2)c2ccc(C3=NNC(=O)CC3)cc21,10.2% (inactive)
13,CCc1ccccc1NC(=O)COc1ccc2c(=O)c(Oc3cc(C)ccc3C)coc2c1,2310% (active)
14,CC(=O)Nc1sc2c(c1-c1nc3ccccc3s1)CN(C(C)C)CC2,3.29% (inactive)
15,COc1cc(/C=C2/C(=O)NN(c3cccc(F)c3)C2=O)ccc1OC(=O)c1ccco1,3.13% (inactive)
16,CCc1ccccc1SCc1noc(C(=O)NCC2CCCO2)c1C(=O)O (configuration not stated),10.6% (inactive)
17,Nc1ccc(-c2c3ccc(=O)cc-3oc3cc(O)ccc23)cc1C(=O)O,4.67% (inactive)
18,Cc1ccc(C(C)NC(=O)c2cccs2)cc1C (configuration not stated),480% (active)
19,O=C(NCc1ccco1)C1CCC(N2C(=O)C3C4CCC(C4)C3C2=O)CC1 (configuration not stated),6.57% (inactive)
20,CC(=O)c1cccc(-n2c(CCC(=O)O)ccc2-c2ccccc2)c1,7.99% (inactive)
21,O=C(Nc1ccc2c(c1)OCCO2)c1cccc(Cl)c1Cl,77.8% (active)
22,COc1ccc(N=Cc2cc3c(cc2O)OC(N)=C(C#N)C3c2ccccc2)cc1 (configuration not stated),95.8% (active)
23,COc1ccc(C(=O)OC/C(O)=C(\C#N)c2nc3ccccc3[nH]2)cc1S(=O)(=O)N1CCOCC1,-0.63% (inactive)
24,CCCN1CC=C2C(C#N)=C(N)C(C#N)(C#N)C(c3cccc(OC)c3OC)C2C1 (configuration not stated),0.08% (inactive)
25,Cc1ccc(N2C(=O)c3cccc4c(N)ccc(c34)C2=O)c2cccnc12,9.53% (inactive)

row,Structure (SMILES),activation
1,Cc1ccc(CC2C(=O)N(c3ccc(C)cc3)C(=O)C2C)cc1 (configuration not stated),7.76% (inactive)
2,COc1ccc(CNC(=O)c2cc3c(s2)CS(=O)C3)cc1 (configuration not stated),6.8% (inactive)
3,COc1ccccc1NC(=O)COC(=O)c1cnc(C)cn1,101% (active)
4,COc1cc2c(cc1OC)-c1cc3ccc4c(c3c[n+]1CC2)OCO4,15.6% (active)
5,CCOc1ccccc1C(=O)NN1C(=O)CCC1=O,23.7% (active)
6,Cc1ccc(S(=O)(=O)N2CCN(c3ncccn3)CC2)cc1C,4.74% (inactive)
7,Cn1nc(-c2ccccc2)c2nc3ccccc3nc21,8.34% (inactive)
8,Cc1cc2nc3c(=O)n(CCc4ccccc4)c(=O)[nH]c3nc2cc1N,17.3% (active)
9,Cc1ccccc1-c1noc(-c2cccs2)n1,24.3% (active)
10,COCCn1c(=O)c2ccccc2c2ccccc2c1=O,89% (active)
11,CC[N+](C)(C)c1cccc(O)c1,3.39% (inactive)
12,O=c1[nH]c2ccccc2nc1/C=C/c1ccc(F)cc1,9.41% (inactive)
13,CCN(CC)c1ccc2c(c1)oc(=O)c1c(Cl)cc(=O)oc12,63.5% (active)
14,O=C(NN1C(=O)/C(=C/c2ccc(O)cc2)SC1=S)c1cccc(O)c1,12.5% (active)
15,CCOc1cc(C2C3=C(CCCC3=O)N(C)C3=C2C(=O)CCC3)cc(Cl)c1O,6.5% (inactive)
16,Fc1ccc(CN2CC[C@H]3C=CCc4cccc(c43)C2)cc1,144% (active)
17,CC(=O)c1cccc(NC(=S)NC2CCCCC2)c1,8.2% (inactive)
18,Cc1ccc(-c2noc(-c3c(C)noc3C)n2)cc1,9.16% (inactive)
19,CCN(CC)C1=CC2=CC(=C(C#N)C#N)CCC2CC1 (configuration not stated),1.65% (inactive)
20,CCOc1ccc(C(=O)NCC(=O)Nc2ncccc2C)cc1OCC,16.6% (active)
21,C[C@@H]1C=C(C(=O)N2CCOCC2)O[C@H](OCc2ccc(CO)cc2)C1,6.41% (inactive)
22,O=c1[nH][nH]c(C(F)(F)F)c1C=Nc1cccc(Cl)c1,60% (active)
23,CCN(CC)C(=S)SCC(=O)c1c(C)[nH]c2ccccc12,27% (active)
24,COc1ccc(CN2CCN(C(=O)c3ccccc3F)CC2)c(OC)c1OC,44.3% (active)
25,O=C(NCc1cccc(C(F)(F)F)c1)c1cccc(S(=O)(=O)NCc2ccccc2)c1,7.34% (inactive)

row,Structure (SMILES),activation
1,CCCCN1C(=O)/C(=C/C=C2\SCCN2C)SC1=S,7.61% (inactive)
2,CCOc1cccc2c1OC(c1cc(OC)c(OC)c(OC)c1)N1N=C(c3ccc(C)o3)CC21 (configuration not stated),11.7% (active)
3,CN1C(=O)/C(=C/C=C2\SCCN2C)OC1=S,31.5% (active)
4,O=C(NCc1ccccc1)c1ccc(N2CCC3(CC2)CC(c2ccccc2)=NO3)c([N+](=O)[O-])c1,5.88% (inactive)
5,CC(=O)Nc1ccccc1C(=O)C(=O)Nc1ccc(F)c(Cl)c1,7.61% (inactive)
6,COc1ccc(N2CCN(S(=O)(=O)Cc3ccccc3)CC2)cc1,10.5% (inactive)
7,O=C(c1ccc(Cn2cc([N+](=O)[O-])cn2)o1)N1N=C(C(F)F)CC1(O)C(F)F (configuration not stated),14.1% (active)
8,O=C(N/N=C\c1c(O)ccc2ccccc12)c1cncc(Br)c1,20% (active)
9,C=CCn1c(COc2cccc(C)c2)nnc1SCn1nnc2ccccc2c1=O,5.98% (inactive)
10,N#Cc1cc(C(=O)c2cc(F)ccc2O)cn(-c2nccs2)c1=O,9.61% (inactive)
11,COc1cccc(C(=O)Nc2cc(C(=O)NCc3ccc(C)cc3)ccc2N2CCC3(CC2)CC(c2cccc(Br)c2)=NO3)c1,5.62% (inactive)
12,CCn1c(CSCc2ccccc2)n[nH]c1=S,15.7% (active)
13,CC(C)c1ccc(N2C(=O)/C(=C/N(C)C)SC2=S)cc1,57.7% (active)
14,CC(C)(C)c1cc(NC(=O)c2cccc(S(=O)(=O)N3CCOCC3)c2)no1,23.5% (active)
15,CCOC(=O)c1cc2n(c1N)-c1ccccc1C2=O,71.8% (active)
16,C=C(C)c1cccc(C(C)(C)NC(=O)Nc2cccnc2)c1,15.5% (active)
17,CC1(C)CC2(CCCN(C(=S)Nc3ccccc3)C2)CCO1 (configuration not stated),17.2% (active)
18,O=C1CCC/C(=N/NC(=O)c2sc3ccccc3c2Cl)C1,7.01% (inactive)
19,O=C(O)CCC(=O)NNC(=O)c1ccc(-c2ccccc2)cc1,104% (active)
20,CN(C)C=Nc1c(Br)cc(Br)c2nonc12,31.3% (active)
21,COC(=O)c1ccc(NC(=O)c2cccc(OC)c2)cc1,14.2% (active)
22,CC1(C)CC(=O)C2=C(C1)OC(N)=C(C#N)[C@@H]2c1ccccc1[N+](=O)[O-],22% (active)
23,CC(C)(C)c1ccc(C(=O)N/C(=C\c2cccs2)C(=O)NCc2ccco2)cc1,9.9% (inactive)
24,CN(C)c1ccc(N=Cc2nc(-c3ccccc3)oc2O)cc1,37.2% (active)
25,O=c1cc(-c2ccccc2)oc2ccc(Br)cc12,6.06% (inactive)

row,Structure (SMILES),activation
1,Cc1cc(C)n2nc(SCC(=O)N(C)Cc3ccccc3)nc2n1,-3.59% (inactive)
2,NC(=S)Nc1c(Cl)cccc1Cl,1.18% (inactive)
3,COc1ccc(CCNC(=O)CN(C)S(=O)(=O)c2ccc3c(c2)CCC(=O)N3)cc1OC,8.22% (inactive)
4,CC(C)(CO)NCC#Cc1ccccc1,5.16% (inactive)
5,C/C(=N/NC(=O)c1cc(C)[nH]n1)c1ccco1,14.3% (active)
6,Cc1c(C(=O)NCc2ccco2)cccc1[N+](=O)[O-],11.7% (active)
7,Cc1ccccc1Cn1cccc1/C=C1/C(=N)N2C=CSC2=NC1=O,14.6% (active)
8,CC1CCN(c2ccc3c(c2)S(=O)(=O)c2cccc(C(=O)NCc4cccc(F)c4)c2C3=O)CC1,8.22% (inactive)
9,N#C/C(=C\c1ccc(-c2ccc(F)cc2)o1)C(=O)Nc1nc(-c2cccs2)cs1,81.8% (active)
10,COc1ccc(OC)c(C2C3CN(C(C)C)CC=C3C(C#N)=C(N)C2(C#N)C#N)c1 (configuration not stated),17.8% (active)
11,CN(C)c1ccc(/C=C/C(=O)c2cc(Cl)ccc2O)cc1,5.68% (inactive)
12,COC(=O)c1sccc1Oc1ccc(Cl)cc1N1C(=O)CCC1=O,8.17% (inactive)
13,O=C(O)c1cccc([N+](=O)[O-])c1C(=O)Nc1cccc2ccccc12,14.4% (active)
14,Cc1cc(=O)oc2c3c(cc(OCC(=O)NCc4ccccn4)c12)OC(C)(C)CC3,2.15% (inactive)
15,Cc1cc(C)n2nc(C(=O)N3CCCC(Nc4ccc(C(C)C)cc4)C3)cc2n1 (configuration not stated),11.9% (active)
16,COc1ccc(N/C=C\C(=O)c2ccc(Br)cc2)cc1OC,59.4% (active)
17,O=C(CCC1CCCN(C(=O)c2ccncc2)C1)NCc1ccc(F)c(F)c1 (configuration not stated),3.6% (inactive)
18,CCNc1nc(SCC(N)=O)nc2sc3c(c12)CCN(C)C3,6.59% (inactive)
19,CC(=NNC(=O)c1ccncc1)c1ccc2ccccc2c1O,6.88% (inactive)
20,Cc1ccc(NC(=O)COc2ccc(/C=N/NC(=O)CSCc3ccccc3)cc2)cc1,58.9% (active)
21,COc1ccc(-c2nnc(SCC(=O)c3ccc[nH]3)n2-c2ccccc2)cc1,15.9% (active)
22,O=C(Cn1cnc2ccccc2c1=O)c1ccc(Br)cc1,424% (active)
